Test results from ChEMBL document CHEMBL1135467 (J Med Chem, 2002).

Assays:
[1] = molecular target: T1, Mu-type opioid receptor (Rattus norvegicus, UniProt P33535); assay: Inhibitory activity against [3H]DAMGO binding to Opioid receptor mu 1 in rat brain membranes; format: cell membranes
Procedure, shortened: (§1)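 Rat brain minus cerebellum homogenised in 0.32 M sucrose/10 mM Tris-HCl and spun. The pellet was preincubated 1 h to strip endogenous opioids. GF/B filtration, scintillation counting.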

[2] = molecular target: T1, Mu-type opioid receptor; assay: Binding affinity towards Opioid receptor mu 1 by displacing [3H]DAMGO in rat brain membranes.; format: cell membranes; procedure, shortened: as §1
[3] = Potency for inhibition of forskolin-stimulated cyclic AMP accumulation in SH-SY5Y cells; format: functional, cell-based; conditions: Homo sapiens
Procedure, shortened: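 SH-SY5Y cells at 85-100% confluence in 24-well plates, in serum-free F12/DMEM with 0.5 mM IBMX, protease inhibitors and DADLE δ-blocker, 10 min at 37 °C. Then 10 µM forskolin plus ligand over a concentration range, 15 min at 37 °C. Ethanol extraction, cAMP measured by commercial kit. Triplicate wells averaged, IC50 fitted.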

T1 sequence (P33535 whole entry): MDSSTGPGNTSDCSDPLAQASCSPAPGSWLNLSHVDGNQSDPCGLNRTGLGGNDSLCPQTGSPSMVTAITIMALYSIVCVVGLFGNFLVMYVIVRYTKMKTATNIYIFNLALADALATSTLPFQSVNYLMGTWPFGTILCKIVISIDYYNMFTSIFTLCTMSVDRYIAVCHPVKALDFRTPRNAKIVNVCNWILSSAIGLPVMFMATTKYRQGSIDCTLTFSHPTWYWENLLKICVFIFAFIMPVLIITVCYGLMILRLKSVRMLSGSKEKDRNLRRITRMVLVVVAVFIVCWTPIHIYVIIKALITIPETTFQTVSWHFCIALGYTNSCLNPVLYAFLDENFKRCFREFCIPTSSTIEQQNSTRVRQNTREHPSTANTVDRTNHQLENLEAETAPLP

Row | Structure (SMILES) | IC50 [1] | Ki [2] | IC50 [3]
1 | NC(=O)[C@H](Cc1ccccc1)NC(=O)[C@H](Cc1c[nH]c2ccccc12)NC(=O)[C@@H]1CCCN1C(=O)C[C@@H](N)Cc1ccc(O)cc1 | 990 nM | 26 nM | –
2 | NC(=O)[C@H](Cc1ccccc1)NC(=O)[C@H](Cc1c[nH]c2ccccc12)NC(=O)C[C@H]1CCCN1C(=O)[C@@H](N)Cc1ccc(O)cc1 | 79 nM | 67 nM | 45 nM
3 | NC(=O)[C@H](Cc1ccccc1)NC(=O)[C@H](Cc1c[nH]c2ccccc12)NC(=O)C[C@@H]1CCCN1C(=O)[C@@H](N)Cc1ccc(O)cc1 | 4 nM | 2.1 nM | 6.53 nM
4 | NC(=O)C[C@H](Cc1ccccc1)NC(=O)[C@H](Cc1c[nH]c2ccccc12)NC(=O)[C@@H]1CCCN1C(=O)[C@@H](N)Cc1ccc(O)cc1 | 80.1 nM | 79 nM | –
5 | NC(=O)[C@H](Cc1ccccc1)NC(=O)C[C@H](Cc1c[nH]c2ccccc12)NC(=O)[C@@H]1CCCN1C(=O)[C@@H](N)Cc1ccc(O)cc1 | 23.3 nM | 73 nM | –
6 | C[C@@H](NC(=O)[C@@H](N)Cc1ccc(O)cc1)C(=O)NCC(=O)N(C)[C@@H](Cc1ccccc1)C(=O)NCCO [DAMGO] | – | – | 1.1 nM
7 | NC(=O)[C@H](Cc1ccccc1)NC(=O)[C@H](Cc1c[nH]c2ccccc12)NC(=O)[C@@H]1CCCN1C(=O)[C@@H](N)Cc1ccc(O)cc1 [ENDOMORPHIN-1] | – | – | 19.1 nM
